For experiment [1], the system named is 5′-fluorescein labeled HCV SLIIb. Description: Reaction kinetics via fluorescence. The experiment is classed as biochemical, hepatitis C virus. Particulars: pseudo Michaelis-Menten, catalytic efficiency. In a few lines:
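Copper–peptide complexes were formed at 1.1:1 peptide:Cu. Each complex was added to 333 nM 5′-fluorescein-SLIIb with 1 mM ascorbic acid and 1 mM H2O2 in 20 mM HEPES (pH 7.4, 100 mM NaCl) at 25 °C. Fluorescence loss was followed at ex 491/em 518 nm and converted to RNA concentration by a calibration curve. Initial velocities were plotted against catalyst concentration and fit to Michaelis–Menten to give KM and kcat. Values are the mean of ≥3 trials.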

Experiment [2] concerns fluorescein-labeled IRES SLIIb. Description: Time-dependent MALDI-TOF mass spectrometry of SLIIb cleavage. The class given is biochemical, hepatitis C virus. Particulars: for Initial Rate (%Overhang/min), 2′, 3′-cPO4: overhang 2′,3′-cyclic phosphates; for Initial Rate (%Overhang/min), 2′, 3′-cPO4 / Initial Rate (%Overhang/min), 3′-AL / Initial Rate (%Overhang/min), 3′-OH / Initial Rate (%Overhang/min), 3′-PO4 / Initial Rate (%Overhang/min), 3′-PGA / Initial Rate (%Overhang/min), 3′-PG / Initial Rate (%Overhang/min), 5′-AL / Initial Rate (%Overhang/min), 5′-GemDiol / Initial Rate (%Overhang/min), 5′-OH / Initial Rate (%Overhang/min), 5′-PO4 / Initial Rate (%Overhang/min), 5′-PPA: MALDI-TOF time dependence; for Initial Rate (%Overhang/min), 3′-AL: overhang 3′-aldehyde; for Initial Rate (%Overhang/min), 3′-OH: overhang 3′-hydroxyl; for Initial Rate (%Overhang/min), 3′-PO4: overhang 3′-phosphates; for Initial Rate (%Overhang/min), 3′-PGA: overhang 3′-phosphoglycaldehyde; for Initial Rate (%Overhang/min), 3′-PG: overhang 3′-phosphoglycolate; for Initial Rate (%Overhang/min), 5′-AL: overhang 5′-aldehyde; for Initial Rate (%Overhang/min), 5′-GemDiol: overhang 5′-geminal diol; for Initial Rate (%Overhang/min), 5′-OH: overhang 5′-hydroxyl; for Initial Rate (%Overhang/min), 5′-PO4: overhang 5′-phosphate; for Initial Rate (%Overhang/min), 5′-PPA: overhang 5′-phosphopropenal; for Relative Initial Rate (Normalized Intensity/min × 1000), position A6 / Relative Initial Rate (Normalized Intensity/min × 1000), position A15 / Relative Initial Rate (Normalized Intensity/min × 1000), position A19 / Relative Initial Rate (Normalized Intensity/min × 1000), position A27 / Relative Initial Rate (Normalized Intensity/min × 1000), position A30 / Relative Initial Rate (Normalized Intensity/min × 1000), position C10 / Relative Initial Rate (Normalized Intensity/min × 1000), position C33 / Relative Initial Rate (Normalized Intensity/min × 1000), position G5 / Relative Initial Rate (Normalized Intensity/min × 1000), position G9 / Relative Initial Rate (Normalized Intensity/min × 1000), position G11 / Relative Initial Rate (Normalized Intensity/min × 1000), position G28 / Relative Initial Rate (Normalized Intensity/min × 1000), position U12 / Relative Initial Rate (Normalized Intensity/min × 1000), position U14 / Relative Initial Rate (Normalized Intensity/min × 1000), position U25 / Relative Initial Rate (Normalized Intensity/min × 1000), position U26 / Relative Initial Rate (Normalized Intensity/min × 1000), position U29 / Relative Initial Rate (Normalized Intensity/min × 1000), position U31: 10 μM SLIIb, 10 μM copper-peptide. In a few lines: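 Reactions contained 10 μM Fl-SLIIb, 10 μM Cu–peptide, 1 mM ascorbate and 1 mM H2O2, and were sampled at 2–180 min. They were quenched on ice, C18-desalted, and analysed by negative-ion reflectron MALDI-TOF (HPA/ammonium citrate matrix, ≥1000 shots). Peaks with m/z >1500 and S/N >5 were assigned against expected product masses. Products were summed per overhang type and expressed as a fraction at each time point. Initial rate was taken from the linear region (first ~40 min).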

Take GGHDRFK-Cu [9-Cu]: the kcat/KM – broadly, the turnover number divided by the Michaelis constant – in experiment [1] was 550 M⁻¹ s⁻¹.

Turning to GGHARFK-Cu [4-Cu], in experiment [2], the “Initial Rate (%Overhang/min), 2′, 3′-cPO4” value stood at 0.5 ± 0.1 %Overhang/min; the “Initial Rate (%Overhang/min), 3′-AL” value stood at 0.5 ± 0.1 %Overhang/min; the “Initial Rate (%Overhang/min), 3′-OH” value is 1.2 ± 0.4 %Overhang/min; the “Initial Rate (%Overhang/min), 3′-PO4” value is recorded as 0.1 ± 0.1 %Overhang/min. Moreover, in experiment [2], the “Initial Rate (%Overhang/min), 3′-PGA” value stood at 1.1 ± 0.4 %Overhang/min; the “Initial Rate (%Overhang/min), 3′-PG” value was 1.5 ± 0.4 %Overhang/min; the “Initial Rate (%Overhang/min), 5′-AL” value worked out at 0.2 ± 0.1 %Overhang/min; the “Initial Rate (%Overhang/min), 5′-GemDiol” value turned out to be 0.8 ± 0.1 %Overhang/min. Also, in experiment [2], the “Initial Rate (%Overhang/min), 5′-OH” value stood at 1.1 ± 0.4 %Overhang/min; the “Initial Rate (%Overhang/min), 5′-PO4” value was 0.4 ± 0.1 %Overhang/min; the “Initial Rate (%Overhang/min), 5′-PPA” value is recorded as 1.4 ± 0.3 %Overhang/min; the “Relative Initial Rate (Normalized Intensity/min × 1000), position A6” value is reported as “- ^a”. For the same substance, in experiment [2], the “Relative Initial Rate (Normalized Intensity/min × 1000), position A15” value is 14.2 ± 4.6 Normalized Intensity/min × 1000; the “Relative Initial Rate (Normalized Intensity/min × 1000), position A19” value is given as 2.9 ± 1.4 Normalized Intensity/min × 1000; the “Relative Initial Rate (Normalized Intensity/min × 1000), position A27” value was 2.1 ± 0.3 Normalized Intensity/min × 1000; the “Relative Initial Rate (Normalized Intensity/min × 1000), position A30” value is reported as <1 Normalized Intensity/min × 1000. Also, in experiment [2], the “Relative Initial Rate (Normalized Intensity/min × 1000), position C10” value is recorded as “- ^a”; the “Relative Initial Rate (Normalized Intensity/min × 1000), position C33” value is recorded as “- ^a”; the “Relative Initial Rate (Normalized Intensity/min × 1000), position G5” value is “- ^a”; the “Relative Initial Rate (Normalized Intensity/min × 1000), position G9” value is recorded as 2.0 ± 0.5 Normalized Intensity/min × 1000. In experiment [2], the “Relative Initial Rate (Normalized Intensity/min × 1000), position G11” value is listed as “- ^a”; the “Relative Initial Rate (Normalized Intensity/min × 1000), position G28” value was “- ^a”; the “Relative Initial Rate (Normalized Intensity/min × 1000), position U12” value was “- ^a”; the “Relative Initial Rate (Normalized Intensity/min × 1000), position U14” value was “- ^a”. Further, in experiment [2], the “Relative Initial Rate (Normalized Intensity/min × 1000), position U25” value is recorded as “- ^a”; the “Relative Initial Rate (Normalized Intensity/min × 1000), position U26” value is 1.9 ± 0.4 Normalized Intensity/min × 1000; the “Relative Initial Rate (Normalized Intensity/min × 1000), position U29” value is on record as “- ^a”; the “Relative Initial Rate (Normalized Intensity/min × 1000), position U31” value is recorded as 1.4 ± 0.4 Normalized Intensity/min × 1000. Also, the “kcat/KM” value in experiment [1] is 633 M⁻¹ s⁻¹.

For GGHYAFK-Cu [5-Cu], in experiment [2], the “Initial Rate (%Overhang/min), 2′, 3′-cPO4” value turned out to be 0.2 ± 0.1 %Overhang/min; the “Initial Rate (%Overhang/min), 3′-AL” value is reported as 0.2 ± 0.1 %Overhang/min; the “Initial Rate (%Overhang/min), 3′-OH” value was 1.2 ± 0.1 %Overhang/min; the “Initial Rate (%Overhang/min), 3′-PO4” value is listed as 0.8 ± 0.1 %Overhang/min. Also, in experiment [2], the “Initial Rate (%Overhang/min), 3′-PGA” value came out at 0.1 ± 0.1 %Overhang/min; the “Initial Rate (%Overhang/min), 3′-PG” value was 0.1 ± 0.1 %Overhang/min; the “Initial Rate (%Overhang/min), 5′-AL” value is 1.0 ± 0.2 %Overhang/min; the “Initial Rate (%Overhang/min), 5′-GemDiol” value was found to be 0.5 ± 0.1 %Overhang/min. In experiment [2], the “Initial Rate (%Overhang/min), 5′-OH” value amounted to 0.6 ± 0.1 %Overhang/min; the “Initial Rate (%Overhang/min), 5′-PO4” value came out at 1.5 ± 0.6 %Overhang/min; the “Initial Rate (%Overhang/min), 5′-PPA” value is given as 0.2 ± 0.1 %Overhang/min; the “Relative Initial Rate (Normalized Intensity/min × 1000), position A6” value is listed as “- ^a”. Besides, in experiment [2], the “Relative Initial Rate (Normalized Intensity/min × 1000), position A15” value is on record as “- ^a”; the “Relative Initial Rate (Normalized Intensity/min × 1000), position A19” value is given as 1.0 ± 0.7 Normalized Intensity/min × 1000; the “Relative Initial Rate (Normalized Intensity/min × 1000), position A27” value was 1.1 ± 0.3 Normalized Intensity/min × 1000; the “Relative Initial Rate (Normalized Intensity/min × 1000), position A30” value is given as “- ^a”. Further, in experiment [2], the “Relative Initial Rate (Normalized Intensity/min × 1000), position C10” value was 1.0 ± 0.2 Normalized Intensity/min × 1000; the “Relative Initial Rate (Normalized Intensity/min × 1000), position C33” value is reported as <1 Normalized Intensity/min × 1000; the “Relative Initial Rate (Normalized Intensity/min × 1000), position G5” value is on record as <1 Normalized Intensity/min × 1000; the “Relative Initial Rate (Normalized Intensity/min × 1000), position G9” value is “- ^a”. In addition, in experiment [2], the “Relative Initial Rate (Normalized Intensity/min × 1000), position G11” value was “- ^a”; the “Relative Initial Rate (Normalized Intensity/min × 1000), position G28” value is on record as “- ^a”; the “Relative Initial Rate (Normalized Intensity/min × 1000), position U12” value was <1 Normalized Intensity/min × 1000; the “Relative Initial Rate (Normalized Intensity/min × 1000), position U14” value is listed as “- ^a”. Also, in experiment [2], the “Relative Initial Rate (Normalized Intensity/min × 1000), position U25” value is 3.1 ± 0.6 Normalized Intensity/min × 1000; the “Relative Initial Rate (Normalized Intensity/min × 1000), position U26” value is recorded as “- ^a”; the “Relative Initial Rate (Normalized Intensity/min × 1000), position U29” value is listed as “- ^a”; the “Relative Initial Rate (Normalized Intensity/min × 1000), position U31” value is “- ^a”. In experiment [1], the “kcat/KM” value was 300 M⁻¹ s⁻¹.

In the case of GGHNRFK-Cu [10-Cu], in experiment [1], the “kcat/KM” value amounted to 67 M⁻¹ s⁻¹.

On to GGHKFRY-Cu [8-Cu], for which, in experiment [2], the “Initial Rate (%Overhang/min), 2′, 3′-cPO4” value is reported as 0.1 ± 0.1 %Overhang/min; the “Initial Rate (%Overhang/min), 3′-AL” value was found to be 0.2 ± 0.1 %Overhang/min; the “Initial Rate (%Overhang/min), 3′-OH” value was 0.4 ± 0.1 %Overhang/min; the “Initial Rate (%Overhang/min), 3′-PO4” value amounted to 1.3 ± 0.2 %Overhang/min. For the same substance, in experiment [2], the “Initial Rate (%Overhang/min), 3′-PGA” value amounted to 0.3 ± 0.1 %Overhang/min; the “Initial Rate (%Overhang/min), 3′-PG” value is 0.1 ± 0.1 %Overhang/min; the “Initial Rate (%Overhang/min), 5′-AL” value came out at 0.9 ± 0.1 %Overhang/min; the “Initial Rate (%Overhang/min), 5′-GemDiol” value amounted to 0.5 ± 0.1 %Overhang/min. In addition, in experiment [2], the “Initial Rate (%Overhang/min), 5′-OH” value amounted to 1.1 ± 0.4 %Overhang/min; the “Initial Rate (%Overhang/min), 5′-PO4” value was 0.7 ± 0.1 %Overhang/min; the “Initial Rate (%Overhang/min), 5′-PPA” value came out at 0.7 ± 0.1 %Overhang/min; the “Relative Initial Rate (Normalized Intensity/min × 1000), position A6” value was “- ^a”. Also, in experiment [2], the “Relative Initial Rate (Normalized Intensity/min × 1000), position A15” value is listed as “- ^a”; the “Relative Initial Rate (Normalized Intensity/min × 1000), position A19” value is on record as “- ^a”; the “Relative Initial Rate (Normalized Intensity/min × 1000), position A27” value is 1.1 ± 0.3 Normalized Intensity/min × 1000; the “Relative Initial Rate (Normalized Intensity/min × 1000), position A30” value is <1 Normalized Intensity/min × 1000. For the same substance, in experiment [2], the “Relative Initial Rate (Normalized Intensity/min × 1000), position C10” value was “- ^a”; the “Relative Initial Rate (Normalized Intensity/min × 1000), position C33” value is listed as “- ^a”; the “Relative Initial Rate (Normalized Intensity/min × 1000), position G5” value is listed as 3.7 ± 1.8 Normalized Intensity/min × 1000; the “Relative Initial Rate (Normalized Intensity/min × 1000), position G9” value is “- ^a”. For the same substance, in experiment [2], the “Relative Initial Rate (Normalized Intensity/min × 1000), position G11” value is listed as 0.6 ± 0.2 Normalized Intensity/min × 1000; the “Relative Initial Rate (Normalized Intensity/min × 1000), position G28” value is <1 Normalized Intensity/min × 1000; the “Relative Initial Rate (Normalized Intensity/min × 1000), position U12” value was “- ^a”; the “Relative Initial Rate (Normalized Intensity/min × 1000), position U14” value was “- ^a”. In addition, in experiment [2], the “Relative Initial Rate (Normalized Intensity/min × 1000), position U25” value is listed as <1 Normalized Intensity/min × 1000; the “Relative Initial Rate (Normalized Intensity/min × 1000), position U26” value was <1 Normalized Intensity/min × 1000; the “Relative Initial Rate (Normalized Intensity/min × 1000), position U29” value is given as <1 Normalized Intensity/min × 1000; the “Relative Initial Rate (Normalized Intensity/min × 1000), position U31” value was “- ^a”. Further, in experiment [1], the specificity constant (kcat/KM) is 120 M⁻¹ s⁻¹.

As for GGHFRFK-Cu [12-Cu], the “kcat/KM” value in experiment [1] was 167 M⁻¹ s⁻¹.

For the origin of these results see paper PMC5970367 (Chembiochem : a European journal of chemical biology, 2017).
